Results: ChEMBL document CHEMBL4610079, “Anti-inflammatory Flavanones and Flavones from Tephrosia linearis” (2020)

Experiments:
Format in all cases: functional
PBMC [1] = experiment: Antiinflammatory activity in LPS-induced human PBMC cells assessed as IL-1beta release at 100 uM after 24 hrs by luminex based bead assay relative to control
In short: (§1)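 Pooled cryopreserved human PBMCs from three donors were thawed and resuspended in RPMI 1640 with 10% FBS, at 100 000 cells/well. Each test item was given at 100 μM from a 20 mM DMSO stock, with 0.5% final DMSO. It was co-incubated with 10 μg/mL LPS for 24 h at 37 °C and 5% CO2. Supernatant was read by MagPix cytokine bead array, expressed as % of LPS control, n = 1.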

PBMC [2] = experiment: Antiinflammatory activity in LPS-induced human PBMC cells assessed as IL-2 release at 100 uM after 24 hrs by luminex based bead assay relative to control; in short: as §1
PBMC [3] = experiment: Antiinflammatory activity in LPS-induced human PBMC cells assessed as IL-6 release at 100 uM after 24 hrs by luminex based bead assay relative to control; in short: as §1
PBMC [4] = experiment: Antiinflammatory activity in LPS-induced human PBMC cells assessed as GM-CSF release at 100 uM after 24 hrs by luminex based bead assay relative to control; in short: as §1
PBMC [5] = experiment: Antiinflammatory activity in LPS-induced human PBMC cells assessed as TNFalpha release at 100 uM after 24 hrs by luminex based bead assay relative to control; in short: as §1

Row | SMILES | Activity (PBMC [1]) | Activity (PBMC [2]) | Activity (PBMC [3]) | Activity (PBMC [4]) | Activity (PBMC [5])
1 | COc1cc(-c2cc(=O)c3ccc(O)cc3o2)ccc1O | 109.22% | 57.64% | 100% | 92.58% | 3.64%
2 | C=C(C)C(O)Cc1c(O)cc2oc(-c3ccc(O)cc3)cc(=O)c2c1O (stereo not given) | 103.28% | 57.64% | 238.54% | 38.92% | 5.2%
3 | COc1cc2oc(-c3ccc(O)c(O)c3)c(O[C@@H]3O[C@@H](C)[C@H](O)[C@@H](O)[C@H]3O)c(=O)c2c(O)c1OC | 148.44% | 17.72% | 24.94% | 48.79% | 3.83%
4 | COc1cc([C@@H]2CC(=O)c3cc(OC)c(O)cc3O2)ccc1O | 220.43% | 57.6% | 100% | 35.76% | 12.55%
5 | COc1c2c(c(/C=C\C(C)(C)O)c3oc(-c4ccccc4)cc(=O)c13)OC(C)(C)C=C2 | 1.18% | 57.6% | 0% | 8.63% | 0.17%
6 | C=C(C)/C=C/c1c2c(c(O)c3c(=O)cc(-c4ccccc4)oc13)C=CC(C)(C)O2 | 169.84% | 17.72% | 622.32% | 78.39% | 1.89%
7 | COc1cc2c(c(O)c1CC=C(C)C)C(=O)C[C@@H](c1ccc(O)cc1)O2 | 102.34% | 57.64% | 19.57% | 46.89% | 6.38%
8 | COc1cc(-c2cc(=O)c3cc(OC)c(O)cc3o2)ccc1O | 170.51% | 17.72% | 43.11% | 17.39% | 4.03%
9 | CC(=O)OCC1(C)C=Cc2c(cc(O)c3c2O[C@H](c2ccccc2)CC3=O)O1 (stereo not given in full) | 157.09% | 17.72% | 43.39% | 40.97% | 2.66%
10 | C=C(C)/C=C/c1c2c(c(OC)c3c(=O)cc(-c4ccccc4)oc13)C=CC(C)(C)O2 | 75.85% | 57.6% | 97.43% | 83.73% | 3.15%
11 | COc1c2c(c(/C=C/C(C)(C)OC)c3oc(-c4ccccc4)cc(=O)c13)OC(C)(C)C=C2 | 68.27% | 57.6% | 10.89% | 17.39% | 0.92%
12 | COc1c(O)cc2oc(-c3ccc(O)c(O)c3)c(O[C@@H]3O[C@@H](C)[C@H](O)[C@@H](O)[C@H]3O)c(=O)c2c1O | 4.81% | 57.6% | 0.64% | 8.63% | 0.54%
13 | CC(C)=CCc1c(O)cc2oc(-c3ccc(O)cc3)cc(=O)c2c1O | 40.83% | 17.72% | 24.72% | 48.79% | 5.01%
14 | C=C(C)C(O)Cc1c(OC)cc2c(c1O)C(=O)C[C@@H](c1ccc(O)cc1)O2 (stereo not given in full) | 53.77% | 17.72% | 25.79% | 32.47% | 4.03%
15 | O=c1cc(-c2ccc(O)cc2)oc2cc(O)cc(O)c12 [APIGENIN] | 105.17% | 57.6% | 48.33% | 32.47% | 4.22%
16 | CC1(C)C=Cc2c(cc(O)c3c(=O)cc(-c4ccc(O)cc4)oc23)O1 [ATALANTOFLAVONE] | 48.35% | 57.64% | 7.23% | 4.87% | 1.12%
17 | CC(C)Cc1ccc(C(C)C(=O)O)cc1 (stereo not given) [IBUPROFEN] | 199.29% | 80.33% | 46.46% | 47.76% | 12.23%
18 | O=c1cc(-c2ccc(O)c(O)c2)oc2cc(O)cc(O)c12 [LUTEOLIN] | 0.67% | 57.6% | 0.04% | 8.63% | 0.17%
19 | COc1cc(O)c2c(=O)cc(-c3ccc(O)c(OC)c3)oc2c1 [VELUTIN] | 0.8% | 57.6% | 0.09% | 8.63% | 0.92%
